Ten molecules from ChEMBL document CHEMBL1131450, “Synthesis and antitumor evaluation of 2,5-disubstituted-indazolo[4, 3-gh]isoquinolin-6(2H)-ones (9-aza-anthrapyrazoles)” (J Med Chem, 1998) can be followed below.

≈ marks a conversion by molar mass, not a printed value.

In assay [1] the test system is P388. Briefly: In vivo antitumor activity was measured on systemic P388 murine leukemia cells. Optimal dose 120 mg/kg/day. It counts as functional, Mus musculus. Summed up:
(§1)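 CD2F1 male mice given 10⁶ P388 leukemia cells iv (day 0); drug given iv on days 1, 4 and 7. Survival expressed as T/C% = median survival time of treated / median survival of controls × 100, reported at optimal dose (mg/kg/day) or maximum tested dose.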

The test system of assay [2] is LoVo. Briefly: In vitro cytotoxicity on human colon adenocarcinoma (LoVo ) tumor cell line. In kind it is functional, cell-based.
Assay [3] deals with LoVo/Dx (Homo sapiens). Put plainly: cells.
The test system of assay [4] is MX1. Put plainly: In vivo antitumor activity was measured on MX-1 human mammary carcinoma cells. TWI%=tumor weight inhibition. Optimal dose 130 mg/kg/day. In kind it is functional.
Assay [5] concerns P388. Put plainly: In vivo antitumor activity was measured on systemic P388 murine leukemia cells. Optimal dose 90 mg/kg/day. In kind it is functional, Mus musculus. Summed up: as §1
The test system of assay [6] is LoVo. Briefly: Resistance index measured as the ratio of IC50 of LoVo/Dx cell line to that of LoVo cell line. It counts as functional, Homo sapiens.
In assay [7] the test system is MX1. Put plainly: In vivo antitumor activity was measured on MX-1 human mammary carcinoma cells. TWI%=tumor weight inhibition. Optimal dose 120 mg/kg/day. In kind it is functional.
In assay [8] the test system is P388. Briefly: In vivo antitumor activity was measured on systemic P388 murine leukemia cells. Maximum tested dose 3 mg/kg/day. In kind it is functional, Mus musculus. Summed up: as §1
Assay [9] relates to MX1. Put plainly: In vivo antitumor activity was measured on MX-1 human mammary carcinoma cells. TWI%=tumor weight inhibition. Optimal dose 24 mg/kg/day. It counts as functional.
In assay [10] the test system is P388. Briefly: In vivo antitumor activity was measured on systemic P388 murine leukemia cells. Optimal dose 40 mg/kg/day. It counts as functional, Mus musculus. The note with it: in the assay text read “6 mg/kg/day” for “40 mg/kg/day”. Summed up:
as §1

Assay [11] relates to P388. Put plainly: In vivo antitumor activity was measured on systemic P388 murine leukemia cells. Optimal dose 1.5 mg/kg/day. It counts as functional, Mus musculus. Summed up:
as §1

The subject of assay [12] is P388. Put plainly: In vivo antitumor activity was measured on systemic P388 murine leukemia cells. Optimal dose 7.5 mg/kg/day. It counts as functional, Mus musculus. Summed up: as §1
Assay [13] relates to MX1. Briefly: In vivo antitumor activity was measured on MX-1 human mammary carcinoma cells. TWI%=tumor weight inhibition. Optimal dose 10 mg/kg/day. In kind it is functional.
Assay [14] deals with P388. Briefly: In vivo antitumor activity was measured on systemic P388 murine leukemia cells. Optimal dose 9 mg/kg/day. It counts as functional, Mus musculus. In short, it runs like this:
as §1

Assay [15] deals with MX1. Briefly: In vivo antitumor activity was measured on MX-1 human mammary carcinoma cells. TWI%=tumor weight inhibition. Optimal dose 11 mg/kg/day. It counts as functional.
Assay [16] concerns MX1. Briefly: In vivo antitumor activity was measured on MX-1 human mammary carcinoma cells. TWI%=tumor weight inhibition. Optimal dose 4.5 mg/kg/day. It counts as functional.
The test system of assay [17] is P388. Put plainly: In vivo antitumor activity was measured on systemic P388 murine leukemia cells. Optimal dose 2 mg/kg/day. It counts as functional, Mus musculus. Summed up: as §1
Assay [18] concerns MX1. Put plainly: Antitumor activity was measured on MX-1 human mammary carcinoma cells. TWI%=tumor weight inhibition. Optimal dose at 13.5 mg/kg/day. In kind it is functional.
In assay [19] the test system is P388. Briefly: In vivo antitumor activity was measured on systemic P388 murine leukemia cells. Optimal dose at 13.5 mg/kg/day. In kind it is functional, Mus musculus. In short, it runs like this:
as §1

Assay [20] deals with P388. Briefly: In vivo antitumor activity was measured on systemic P388 murine leukemia cells. Optimal dose at 7.5 mg/kg/day. It counts as functional, Mus musculus. Summed up: as §1
For assay [21], the system named is MX1. Put plainly: Antitumor activity was measured on MX-1 human mammary carcinoma cells. TWI%=tumor weight inhibition. Optimal dose at 7.5 mg/kg/day. In kind it is functional.

In turn, `O=C1c2ccncc2-c2nn(CCNCCO)c3ccc(NCCN(CCO)CCO)c1c23` gave a T/C in assay [1] of 111%. The IC50 in assay [2] and in [3] was greater than 100 µg/mL in each case. In [4], this molecule yielded a TWI of 45%.

In [5], `O=C1c2ccncc2-c2nn(CCNCCO)c3ccc(NCCO)c1c23` displayed a T/C of 113%. For the same molecule, the IC50 in [2] is 53.1 µg/mL (≈ 145 µM); in [3] it was greater than 100 µg/mL. Further, the RI in assay [6] is greater than 1.9. For the same molecule, in [7], the TWI was found to be 49%.

Take `CN(C)CCn1nc2c3c(c(NCCN4CCCCC4)ccc31)C(=O)c1ccncc1-2`: the IC50 turned out to be 0.35 µg/mL (≈ 0.836 µM) in assay [2] and 0.39 µg/mL (≈ 0.932 µM) in [3]. The RI in assay [6] is 1.1. In addition, in assay [8], the T/C is on record as 113%. The molecule further showed a TWI in assay [9] of 6%.

Turning to `CNCCn1nc2c3c(c(NCCNCCO)ccc31)C(=O)c1ccncc1-2`, the half-inhibitory concentration (IC50) in assay [2] was 0.29 µg/mL (≈ 0.762 µM); in assay [3] it was 31.6 µg/mL (≈ 83.1 µM). Also, the RI in assay [6] is recorded as 109. Further, the T/C in assay [10] is listed as 181%.

Turning to `CNCCNc1ccc2c3c(nn2CCNC)-c2cnccc2C(=O)c13`, the IC50 in [2] amounted to 0.04 µg/mL (≈ 0.114 µM); in assay [3], 3.14 µg/mL (≈ 8.96 µM). Besides, the RI in [6] was determined as 78. For the same molecule, the T/C in [11] came to 167%.

As to `CN(C)CCCn1nc2c3c(c(NCCNCCO)ccc31)C(=O)c1ccncc1-2`, the T/C in [12] is given as 166%. The IC50 worked out at 0.3 µg/mL (≈ 0.734 µM) in assay [2] and 90 µg/mL (≈ 220 µM) in [3]. For the same molecule, in [6], the RI came to 300. Also, the TWI in [13] turned out to be 98%.

For the molecule `CN(C)CCNc1ccc2c3c(nn2CCN)-c2cnccc2C(=O)c13`, the IC50 in assay [2] worked out at 0.3 µg/mL (≈ 0.856 µM); in assay [3], 15.9 µg/mL (≈ 45.4 µM). Also, the RI in [6] is reported as 53. The T/C in assay [14] amounted to 231%. In assay [15], this molecule yielded a TWI of 80%.

Take `CN(C)CCn1nc2c3c(c(NCCN)ccc31)C(=O)c1ccncc1-2`: the values for the IC50 in [2] and in assay [3] were 0.16 µg/mL (≈ 0.457 µM) and 4.3 µg/mL (≈ 12.3 µM), respectively. Further, the RI in assay [6] is listed as 27. The molecule further had a TWI in [16] of 87%. The molecule further gave a T/C in assay [17] of 213%.

For `Cl.Cl.O=C1c2c(O)cccc2-c2nn(CCNCCO)c3ccc(NCCNCCO)c1c23`, in [18], the TWI was 95%. Besides, the figures for the 50% inhibitory concentration (IC50) in assay [2] and in assay [3] were 0.053 µg/mL and 44.5 µg/mL, respectively. The RI in assay [6] stood at 840. The molecule further displayed a T/C in [19] of 147%.

Turning to `COc1cccc2c1C(=O)c1c(O)c3c(c(O)c1C2=O)C[C@@](O)(C(=O)CO)C[C@@H]3O[C@H]1C[C@H](N)[C@H](O)[C@H](C)O1` [DOXORUBICIN], the T/C in [20] came out at 200%. The figures for the concentration for half-maximal inhibition (IC50) in [2] and in assay [3] were 0.58 µg/mL (≈ 1.07 µM) and 53 µg/mL (≈ 97.5 µM), respectively. For the same molecule, in assay [6], the RI worked out at 91.3. In addition, the TWI in assay [21] turned out to be 64%.

One may read the T/C as the ratio of treated to control. As a reminder, the IC50 is the concentration that gives 50% inhibition. A lower IC50 goes with greater potency in that assay.
